Source: ChEMBL document CHEMBL1136706, “Synthesis and evaluation of a novel series of farnesyl protein transferase inhibitors as non-peptidic CAAX tetrapeptide analogues” (Bioorg Med Chem Lett, 2003)

What was measured:
[1] = test system: DLD-1; assay: Concentration required to inhibit 50% of farnesylation of H-Ras in DLD-1 cells; type: functional, cell-based; settings: Homo sapiens
[2] = target: Protein farnesyltransferase (Bos taurus, UniProt P29702+P49355); assay: Inhibit of purified bovine Farnesyl protein transferase.; type: protein-complex assay
Summary of the method: (§1)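 Isolated-enzyme inhibition assays (FPTase, and GGPTase I for the GGPTase lines) were run by a previously published method, with n=2 determinations per compound. The read-out is the IC50 in nM.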

[3] = Concentration required to inhibit 50% of GGPTase enzyme activity; summary of the method: as §1

SMILES	IC50 [1] [nM]	IC50 [2] [nM]	IC50 [3] [nM]
N#Cc1ccc(Cn2cncc2CN(c2ccc(N3CCN(C(=O)c4ccc(Cl)s4)CC3)cc2)S(=O)(=O)c2ccccc2)cc1	200		
N#Cc1ccc(Cn2cncc2CN(Cc2cccc(F)c2)c2ccc(N3CCN(C(=O)c4ccc(Cl)s4)CC3)cc2)cc1		20	
O=C(c1ccc(Cl)s1)N1CCN(c2ccc(N(Cc3cnc[nH]3)S(=O)(=O)c3ccccc3)cc2)CC1		600	
COc1cccc(C(=O)N(Cc2cncn2Cc2ccc(C#N)cc2)c2ccc(N3CCN(C(=O)c4ccc(Cl)s4)CC3)cc2)c1	7	2	700
O=S(=O)(c1ccccc1)N(Cc1c[nH]cn1)c1ccc(N2CCN(C(=S)Nc3ccccc3)CC2)cc1		600	> 1000
N#Cc1ccc(Cn2cncc2CN(C(=O)c2ccccc2)c2ccc(N3CCN(C(=O)c4ccc(Cl)s4)CC3)cc2)cc1	3		> 1000
O=C(NC1CCCCC1)N1CCN(c2ccc(N(Cc3cnc[nH]3)S(=O)(=O)c3ccccc3)cc2)CC1		1000	
O=S(=O)(c1ccccc1)N(Cc1c[nH]cn1)c1ccc(N2CCN(C(=S)NCCc3ccccc3)CC2)cc1		100	> 1000
COc1ccccc1C(=O)N(Cc1cncn1Cc1ccc(C#N)cc1)c1ccc(N2CCN(C(=O)c3ccc(Cl)s3)CC2)cc1	> 10000	2	
CC(C)C/N=C(\S)N1CCN(c2ccc(N(Cc3c[nH]cn3)S(=O)(=O)c3ccccc3)cc2)CC1	800		> 1000
O=C(NCc1ccccc1)N1CCN(c2ccc(N(Cc3cnc[nH]3)S(=O)(=O)c3ccccc3)cc2)CC1		600	
O=S(=O)(c1ccccc1)N(Cc1c[nH]cn1)c1ccc(N2CCN(C(=S)NCc3ccccc3)CC2)cc1		60	> 1000
N#Cc1ccc(Cn2cncc2CN(C(=O)c2ccccc2F)c2ccc(N3CCN(C(=O)c4ccc(Cl)s4)CC3)cc2)cc1	20		
COc1ccc(C(=O)N(Cc2cncn2Cc2ccc(C#N)cc2)c2ccc(N3CCN(C(=O)c4ccc(Cl)s4)CC3)cc2)cc1	80	2	
N#Cc1ccc(Cn2cncc2CN(C(=O)c2cccc(Cl)c2)c2ccc(N3CCN(C(=O)c4ccc(Cl)s4)CC3)cc2)cc1	2	2	> 1000
O=S(=O)(c1ccccc1)N(Cc1c[nH]cn1)c1ccc(N2CCN(C(=S)NCC3CCCCC3)CC2)cc1		30	> 1000
N#Cc1ccc(Cn2cncc2CN(C(=O)c2cccc(F)c2)c2ccc(N3CCN(C(=O)c4ccc(Cl)s4)CC3)cc2)cc1	6		> 1000
N#Cc1ccc(Cn2cncc2CNc2ccc(N3CCN(C(=O)c4ccc(Cl)s4)CC3)cc2)cc1		70	
O=S(=O)(c1ccccc1)N(Cc1c[nH]cn1)c1ccc(N2CCN(C(=S)NC3CCCCC3)CC2)cc1	1000	20	> 1000
N#Cc1ccc(Cn2cncc2CN(Cc2ccc(F)cc2)c2ccc(N3CCN(C(=O)c4ccc(Cl)s4)CC3)cc2)cc1		70	
O=C(Nc1ccccc1)N1CCN(c2ccc(N(Cc3cnc[nH]3)S(=O)(=O)c3ccccc3)cc2)CC1		1000	
